Laboratory results as given in ChEMBL document CHEMBL3351334, “Protective effects of resveratrol on hepatotoxicity induced by isoniazid and rifampicin via SIRT1 modulation” (2014).
The source made the active and inactive calls. The rule behind the calls is not given here.

Key:
Mus musculus [1] = test: Hepatoprotective activity against isoniazid-rifampicin induced liver injury in BALB/c mouse assessed as reduction in TNFalpha level at 100 mg/kg, po bid for 3 days starting 30 mins prior isoniazid-rifampicin administration measured 24 hrs post-last dose of isoniazid-rifampicin relative to control; assay type: functional, organism-based; set-up: dose 100 mg/kg
Method in brief: (§1)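 Cytokines measured in homogenized liver tissue by flow cytometry (488 nm laser, high-throughput sampler). Tissue from male BALB/c mice 24 h after final oral isoniazid 50 mg/kg + rifampicin 100 mg/kg. n = 6/group, mean ± SEM, one-way ANOVA/Newman–Keuls.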

Mus musculus [2] = test: Hepatoprotective activity against isoniazid-rifampicin induced liver injury in BALB/c mouse assessed as restoration of SIRT1 mRNA level at 100 mg/kg, po bid for 3 days starting 30 mins prior isoniazid-rifampicin administration measured 24 hrs post-last dose of isoniazid-rifampicin relative to control; assay type: functional, organism-based; set-up: dose 100 mg/kg
Method in brief: (§2)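 Livers taken 24 h after the last of three daily oral isoniazid 50 mg/kg + rifampicin 100 mg/kg doses (in 1% DMSO/saline). Hepatic mRNA measured by qPCR with mouse GAPDH probe as endogenous control, reactions in duplicate, relative expression by the 2ΔΔC method. n = 6 male BALB/c mice/group, mean ± SEM.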

Mus musculus [3] = test: Hepatoprotective activity against isoniazid-rifampicin induced liver injury in BALB/c mouse assessed as reduction ALT level at 100 mg/kg, po bid for 3 days starting 30 mins prior isoniazid-rifampicin administration measured 24 hrs post-last dose of isoniazid-rifampicin relative to control; assay type: functional; set-up: scale not given: the % may be the effect or the level left
Method in brief: (§3)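 Serum AST and ALT measured with commercial kits in blood drawn 24 h after the last of three daily oral isoniazid (50 mg/kg) + rifampicin (100 mg/kg) doses. 6 male BALB/c mice per group, mean ± SEM, one-way ANOVA with Newman–Keuls test.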

Mus musculus [4] = test: Hepatoprotective activity against isoniazid-rifampicin induced liver injury in BALB/c mouse assessed as reduction in hepatic myeloperoxidase activity at 100 mg/kg, po bid for 3 days starting 30 mins prior isoniazid-rifampicin administration measured 24 hrs post-last dose of isoniazid-rifampicin relative to control; assay type: functional; set-up: scale not given: the % may be the effect or the level left
Method in brief: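 Neutrophil recruitment estimated from hepatic myeloperoxidase activity (modified Paszcuk method), expressed as OD/mg tissue. Livers collected 24 h after the last oral isoniazid 50 mg/kg + rifampicin 100 mg/kg dose of a 3-day course. 6 male BALB/c mice/group, mean ± SEM.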

Mus musculus [5] = test: Hepatoprotective activity against isoniazid-rifampicin induced liver injury in BALB/c mouse assessed as reduction in fatty accumulation at 100 mg/kg, po bid for 3 days starting 30 mins prior isoniazid-rifampicin administration measured 24 hrs post-last dose of isoniazid-rifampicin relative to control; assay type: functional, organism-based; set-up: dose 100 mg/kg
Method in brief: (§4)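 Liver fixed in 10% formaldehyde and paraffin-embedded. 4 μm sections stained with hematoxylin and eosin, examined by light microscopy by a veterinary pathologist blinded to groups. Tissue taken 24 h after the last of 3 daily oral isoniazid (50 mg/kg) + rifampicin (100 mg/kg) doses.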

Mus musculus [6] = test: Hepatoprotective activity against isoniazid-rifampicin induced liver injury in BALB/c mouse assessed as change in SIRT5 mRNA level at 100 mg/kg, po bid for 3 days starting 30 mins prior isoniazid-rifampicin administration measured 24 hrs post-last dose of isoniazid-rifampicin relative to control; assay type: functional, organism-based; set-up: dose 100 mg/kg; method in brief: as §2
Mus musculus [7] = test: Hepatoprotective activity against isoniazid-rifampicin induced liver injury in BALB/c mouse assessed as reduction in IL-12p70 level at 100 mg/kg, po bid for 3 days starting 30 mins prior isoniazid-rifampicin administration measured 24 hrs post-last dose of isoniazid-rifampicin relative to control; assay type: functional, organism-based; set-up: dose 100 mg/kg; method in brief: as §1
Mus musculus [8] = test: Hepatoprotective activity against isoniazid-rifampicin induced liver injury in BALB/c mouse assessed as increase in catalase activity depletion at 100 mg/kg, po bid for 3 days starting 30 mins prior isoniazid-rifampicin administration measured 24 hrs post-last dose of isoniazid-rifampicin relative to control; assay type: functional
Method in brief: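 Liver homogenized 1:9 w/v in 0.9% saline and spun 3500g, 10 min, 4 °C. Supernatant in 50 mM PBS pH 7.0 with 20 mM H2O2 substrate. H2O2 decomposition followed continuously at 240 nm (Aebi method), expressed as mmol H2O2/min/mg protein. n = 6 mice, mean ± SEM.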

Mus musculus [9] = test: Hepatoprotective activity against isoniazid-rifampicin induced liver injury in BALB/c mouse assessed as reduction in PGC-1alpha mRNA level at 100 mg/kg, po bid for 3 days starting 30 mins prior isoniazid-rifampicin administration measured 24 hrs post-last dose of isoniazid-rifampicin relative to control; assay type: functional, organism-based; set-up: dose 100 mg/kg; method in brief: as §2
Mus musculus [10] = test: Hepatoprotective activity against isoniazid-rifampicin induced liver injury in BALB/c mouse assessed as reduction in MCP-1 level at 100 mg/kg, po bid for 3 days starting 30 mins prior isoniazid-rifampicin administration measured 24 hrs post-last dose of isoniazid-rifampicin relative to control; assay type: functional, organism-based; set-up: dose 100 mg/kg
Mus musculus [11] = test: Hepatoprotective activity against isoniazid-rifampicin induced liver injury in BALB/c mouse assessed as reversal of GSH depletion at 100 mg/kg, po bid for 3 days starting 30 mins prior isoniazid-rifampicin administration measured 24 hrs post-last dose of isoniazid-rifampicin relative to control; assay type: functional
Method in brief: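 Reduced glutathione assayed with DTNB. Liver homogenized 1:9 w/v in 0.9% saline, spun 3500g 20 min 4 °C. Supernatant deproteinized with 4% sulfosalicylic acid, spun again, then mixed with 0.1 M phosphate buffer and 0.01 M DTNB. Absorbance at 412 nm. 6 mice/group, mean ± SEM.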

Mus musculus [12] = test: Hepatoprotective activity against isoniazid-rifampicin induced liver injury in BALB/c mouse assessed as effect on nicotinamide phosphoribosyltransferase mRNA level at 100 mg/kg, po bid for 3 days starting 30 mins prior isoniazid-rifampicin administration measured 24 hrs post-last dose of isoniazid-rifampicin relative to control; assay type: functional, organism-based; set-up: dose 100 mg/kg; method in brief: as §2
Mus musculus [13] = test: Hepatoprotective activity against isoniazid-rifampicin induced liver injury in BALB/c mouse assessed as change in SIRT2 mRNA level at 100 mg/kg, po bid for 3 days starting 30 mins prior isoniazid-rifampicin administration measured 24 hrs post-last dose of isoniazid-rifampicin relative to control; assay type: functional, organism-based; set-up: dose 100 mg/kg; method in brief: as §2
Mus musculus [14] = test: Hepatoprotective activity against isoniazid-rifampicin induced liver injury in BALB/c mouse assessed as change in SIRT6 mRNA level at 100 mg/kg, po bid for 3 days starting 30 mins prior isoniazid-rifampicin administration measured 24 hrs post-last dose of isoniazid-rifampicin relative to control; assay type: functional, organism-based; set-up: dose 100 mg/kg; method in brief: as §2
Mus musculus [15] = test: Hepatoprotective activity against isoniazid-rifampicin induced liver injury in BALB/c mouse assessed as reduction AST level at 100 mg/kg, po bid for 3 days starting 30 mins prior isoniazid-rifampicin administration measured 24 hrs post-last dose of isoniazid-rifampicin relative to control; assay type: functional; set-up: scale not given: the % may be the effect or the level left; method in brief: as §3
Mus musculus [16] = test: Hepatoprotective activity against isoniazid-rifampicin induced liver injury in BALB/c mouse assessed as reduction in PPAR-gamma mRNA level at 100 mg/kg, po bid for 3 days starting 30 mins prior isoniazid-rifampicin administration measured 24 hrs post-last dose of isoniazid-rifampicin relative to control; assay type: functional, organism-based; set-up: dose 100 mg/kg; method in brief: as §2
Mus musculus [17] = test: Hepatoprotective activity against isoniazid-rifampicin induced liver injury in BALB/c mouse assessed as prevention of liver statosis development at 100 mg/kg, po bid for 3 days starting 30 mins prior isoniazid-rifampicin administration measured 24 hrs post-last dose of isoniazid-rifampicin relative to control; assay type: functional, organism-based; set-up: dose 100 mg/kg; method in brief: as §4
Mus musculus [18] = test: Hepatoprotective activity against isoniazid-rifampicin induced liver injury in BALB/c mouse assessed as change in SIRT3 mRNA level at 100 mg/kg, po bid for 3 days starting 30 mins prior isoniazid-rifampicin administration measured 24 hrs post-last dose of isoniazid-rifampicin relative to control; assay type: functional, organism-based; set-up: dose 100 mg/kg; method in brief: as §2
Mus musculus [19] = test: Hepatoprotective activity against isoniazid-rifampicin induced liver injury in BALB/c mouse assessed as effect on NADH concentration at 100 mg/kg, po bid for 3 days starting 30 mins prior isoniazid-rifampicin administration measured 24 hrs post-last dose of isoniazid-rifampicin relative to control; assay type: functional, organism-based; set-up: dose 100 mg/kg
Method in brief: (§5)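 Liver NAD+ and NADH quantified with a commercial colorimetric kit per manufacturer's instructions, reduced product read at 565 nm. Tissue collected 24 h after the final oral isoniazid (50 mg/kg) + rifampicin (100 mg/kg) dose of a 3-day course. 6 male BALB/c mice per group.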

Mus musculus [20] = test: Hepatoprotective activity against isoniazid-rifampicin induced liver injury in BALB/c mouse assessed as change in SIRT4 mRNA level at 100 mg/kg, po bid for 3 days starting 30 mins prior isoniazid-rifampicin administration measured 24 hrs post-last dose of isoniazid-rifampicin relative to control; assay type: functional, organism-based; set-up: dose 100 mg/kg; method in brief: as §2
Mus musculus [21] = test: Hepatoprotective activity against isoniazid-rifampicin induced liver injury in BALB/c mouse assessed as reduction in hepatic lesion at 100 mg/kg, po bid for 3 days starting 30 mins prior isoniazid-rifampicin administration measured 24 hrs post-last dose of isoniazid-rifampicin relative to control; assay type: functional, organism-based; set-up: dose 100 mg/kg; method in brief: as §4
Mus musculus [22] = test: Hepatoprotective activity against isoniazid-rifampicin induced liver injury in BALB/c mouse assessed as effect on NAD+ concentration at 100 mg/kg, po bid for 3 days starting 30 mins prior isoniazid-rifampicin administration measured 24 hrs post-last dose of isoniazid-rifampicin relative to control; assay type: functional, organism-based; set-up: dose 100 mg/kg; method in brief: as §5
Mus musculus [23] = test: Hepatoprotective activity against isoniazid-rifampicin induced liver injury in BALB/c mouse assessed as reduction in IL-10 level at 100 mg/kg, po bid for 3 days starting 30 mins prior isoniazid-rifampicin administration measured 24 hrs post-last dose of isoniazid-rifampicin relative to control; assay type: functional, organism-based; set-up: dose 100 mg/kg; method in brief: as §1
Mus musculus [24] = test: Hepatoprotective activity against isoniazid-rifampicin induced liver injury in BALB/c mouse assessed as reduction in IL6 level at 100 mg/kg, po bid for 3 days starting 30 mins prior isoniazid-rifampicin administration measured 24 hrs post-last dose of isoniazid-rifampicin relative to control; assay type: functional, organism-based; set-up: dose 100 mg/kg
Mus musculus [25] = test: Hepatoprotective activity against isoniazid-rifampicin induced liver injury in BALB/c mouse assessed as change in SIRT7 mRNA level at 100 mg/kg, po bid for 3 days starting 30 mins prior isoniazid-rifampicin administration measured 24 hrs post-last dose of isoniazid-rifampicin relative to control; assay type: functional, organism-based; set-up: dose 100 mg/kg; method in brief: as §2

In the case of `Oc1ccc(/C=C/c2cc(O)cc(O)c2)cc1` [RESVERATROL], the Activity (Mus musculus [1]) was “Active”, the Activity (Mus musculus [2]) was “Active” and the Activity (Mus musculus [3]) was 58%. For the same compound, the Activity (Mus musculus [4]) was 19%, the Activity (Mus musculus [5]) was “Active” and the Activity (Mus musculus [6]) was “inactive”. For the same compound, the Activity (Mus musculus [7]) was “Active”, the Activity (Mus musculus [8]) was 34% and the Activity (Mus musculus [9]) was “Active”. The Activity (Mus musculus [10]) was “inactive”, the Activity (Mus musculus [11]) was 89% and the Activity (Mus musculus [12]) was “inactive”. The Activity (Mus musculus [13]) was “inactive”, the Activity (Mus musculus [14]) was “inactive” and the Activity (Mus musculus [15]) was 36%. The Activity (Mus musculus [16]) was “Active”, the Activity (Mus musculus [17]) was “Active” and the Activity (Mus musculus [18]) was “inactive”. For the same compound, the Activity (Mus musculus [19]) was “inactive”, the Activity (Mus musculus [20]) was “inactive” and the Activity (Mus musculus [21]) was “Active”. For the same compound, the Activity (Mus musculus [22]) was “inactive”, the Activity (Mus musculus [23]) was “Active” and the Activity (Mus musculus [24]) was “inactive”. For the same compound, the Activity (Mus musculus [25]) was “inactive”.
